Experimental data pooled from the literature.
Target: Serine-protein kinase ATM (ATM, Homo sapiens, UniProt Q13315)

SMILES | test | setting | endpoint | result
CN1CC(Oc2cnc(C#N)cc2-c2ccn3nc(NC(=O)C4CC4)cc3c2)C1 | enzyme activity, inhibitor | 1 µM | inhibition | 14%
Cc1ccc(NC(=O)c2ccc(C)c(C(F)(F)F)c2)cc1C#Cc1nn(C2CCC(O)CC2)c2ncnc(N)c12 (centres unmarked) | cell-free assay | 10 µM | remaining signal | 102%
Cc1cc(NC(=O)c2cccc3cc(-c4cccc5[nH]nc(N)c45)ccc23)ccc1F | enzyme activity, inhibitor | 0.1 µM | activity vs control | 94%
CCCCNc1ncc2c(-c3ccc(F)cc3)nn(C[C@H]3CC[C@H](N)CC3)c2n1 | target engagement in cells, inhibitor, chemoproteomics | 20 mM | inhibition | 57.4%
Cc1cnc(NC2CCOCC2)nc1-n1cnc(C(=O)NC(CN)c2cc(F)cc(Cl)c2)c1 (centres unmarked) | enzyme activity, inhibitor, radiometric | 1 µM | remaining activity | 102%
COc1cc(Cl)c(C(=O)N[C@@H](CN[C@H]2CC[C@@H](N)CC2)Cc2ccc(C#N)cc2)cc1-c1ccc(CN[C@H](C)c2ccc(C)cc2)o1 | enzyme activity, inhibitor | 1 µM | remaining activity | 106%
Cc1ccc(C(=O)NCc2ccsc2)cc1C#Cc1cn(C(C)C)c2ncnc(N)c12 | enzyme activity, inhibitor | 1 µM | activity vs control | 101%
COc1cccc2c(NCc3ccccc3)nc(-n3c(N)nc4ccccc43)nc12 | target engagement in cells, inhibitor, chemoproteomics | 20 mM | inhibition | -4.3%
